From ChEMBL document CHEMBL2203159, “Synthesis and structure-activity relationships of fibrate-based analogues inside PPARs” (Bioorg Med Chem Lett, 2012)

Columns and labels:
[1] = molecular target: T1, Peroxisome proliferator-activated receptor alpha (Homo sapiens, UniProt Q07869); experiment: Transactivation of human GAL4-fused PPARalpha ligand binding domain transfected in HEK293 cells after 18 hrs by dual luciferase reporter gene assay; assay type: cell-based
T1 sequence (Q07869 whole entry): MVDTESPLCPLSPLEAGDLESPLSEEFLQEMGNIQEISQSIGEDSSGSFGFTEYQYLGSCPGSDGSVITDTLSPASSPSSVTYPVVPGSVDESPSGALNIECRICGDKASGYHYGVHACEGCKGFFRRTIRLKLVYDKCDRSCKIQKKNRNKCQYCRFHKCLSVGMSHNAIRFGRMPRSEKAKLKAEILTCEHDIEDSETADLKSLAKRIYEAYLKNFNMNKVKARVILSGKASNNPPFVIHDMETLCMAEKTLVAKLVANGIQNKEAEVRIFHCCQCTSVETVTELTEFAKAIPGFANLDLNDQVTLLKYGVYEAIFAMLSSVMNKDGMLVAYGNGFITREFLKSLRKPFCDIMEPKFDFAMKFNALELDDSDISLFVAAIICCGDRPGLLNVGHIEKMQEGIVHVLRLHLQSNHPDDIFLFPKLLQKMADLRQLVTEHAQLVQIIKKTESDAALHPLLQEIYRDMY
How it was run: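 HEK293 cells carried a GAL4–PPAR chimera and a GAL4-responsive luciferase reporter in a transactivation assay. Compounds were tested at 1 to 150 µM in at least two separate experiments, and results are given ± SEM.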

[2] = molecular target: T2, Peroxisome proliferator-activated receptor alpha (Homo sapiens) (UniProt Q07869); experiment: Transactivation of human GAL4-fused PPARalpha ligand binding domain transfected in HEK293 cells at 150 uM after 18 hrs by dual luciferase reporter gene assay relative to clofibric acid; assay type: cell-based
T2 sequence (whole entry): T1 sequence (Q07869 whole entry)
How it was run: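 This is a GAL4–PPAR transactivation assay in HEK293 cells with a GAL4-responsive luciferase reporter, run in at least two separate experiments. Efficacy is the percentage of the maximum fold induction obtained with the reference agonist clofibric acid. Results are given ± SEM.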

[3] = molecular target: T3, Peroxisome proliferator-activated receptor gamma (Homo sapiens, UniProt P37231); experiment: Transactivation of human GAL4-fused PPARgamma ligand binding domain transfected in HEK293 cells after 18 hrs by dual luciferase reporter gene assay; assay type: cell-based
T3 sequence (P37231 whole entry): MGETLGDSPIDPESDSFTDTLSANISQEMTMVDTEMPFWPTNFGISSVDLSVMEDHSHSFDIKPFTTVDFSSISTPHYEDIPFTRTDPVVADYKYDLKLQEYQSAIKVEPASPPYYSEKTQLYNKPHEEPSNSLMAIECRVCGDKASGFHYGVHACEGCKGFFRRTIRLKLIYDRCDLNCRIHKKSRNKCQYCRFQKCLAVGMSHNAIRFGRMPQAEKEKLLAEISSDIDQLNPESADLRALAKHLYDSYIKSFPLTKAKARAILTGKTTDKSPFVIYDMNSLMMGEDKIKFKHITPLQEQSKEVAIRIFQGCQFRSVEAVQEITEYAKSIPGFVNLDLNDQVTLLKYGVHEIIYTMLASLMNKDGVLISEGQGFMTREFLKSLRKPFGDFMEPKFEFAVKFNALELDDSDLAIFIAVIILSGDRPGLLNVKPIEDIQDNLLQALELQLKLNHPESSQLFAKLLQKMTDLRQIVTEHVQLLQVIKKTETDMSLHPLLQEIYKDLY

[4] = molecular target: T2, Peroxisome proliferator-activated receptor alpha (Homo sapiens); experiment: Transactivation of PPARalpha in human HepG2 cells assessed as increase in CPT1A mRNA expression after 48 hrs by RT-qPCR analysis

Row | SMILES | EC50 ([1]; read-out: EC50) | %max [2] | EC50 ([3]; read-out: EC50) | Activity [4] | EC50 ([1]; hek293) | EC50 ([3]; hek293)
1 | CC(C)(Oc1ccc(CCOc2nc3ccccc3s2)cc1)C(=O)O | 18.3 µM | 169% | 39.3 µM |  |  | 
2 | CC(C)(Oc1ccc(CCCOc2ccc(/N=N/c3ccccc3)cc2)cc1)C(=O)O | 42.8 µM | 81% | 10 µM |  |  | 
3 | CC(C)(Oc1ccc(CCO)cc1)C(=O)O | 75.1 µM | 94% |  |  |  | Not Active
4 | CC(C)(Oc1ccc(COc2nc3ccccc3s2)cc1)C(=O)O | 44.6 µM | 125% | 32 µM |  |  | 
5 | CC(C)(Oc1ccc(COc2ccc(/N=N/c3ccccc3)cc2)cc1)C(=O)O | 5.6 µM | 350% |  |  |  | 
6 | CC(C)(Oc1ccc(CCCO)cc1)C(=O)O | 30.6 µM | 181% |  |  |  | Not Active
7 | CCc1ccc(CCOc2ccc(CC3SC(=O)NC3=O)cc2)nc1 (configuration not stated) [PIOGLITAZONE] |  |  |  |  | Not Active | 
8 | CC(C)(Oc1ccc(COc2ccc(C(=O)/C=C/c3ccccc3)cc2)cc1)C(=O)O |  |  |  |  | Not Active | Not Active
9 | CC(C)(Oc1ccc(CCCOc2ccc(Oc3ccccc3)cc2)cc1)C(=O)O |  |  | 75.2 µM |  | Not Active | 
10 | CC(C)(Oc1ccc(CCOc2ccc(C(=O)c3ccccc3)cc2)cc1)C(=O)O |  |  | 54.6 µM |  | Not Active | 
11 | CC(C)(Oc1ccc(CO)cc1)C(=O)O | 34.5 µM | 119% | 30 µM |  |  | 
12 | CC(C)(Oc1ccc(CCOc2ccc(/C=C/c3ccccc3)cc2)cc1)C(=O)O | 11.6 µM | 81% | 12.6 µM |  |  | 
13 | CC(C)(Oc1ccc(Cl)cc1)C(=O)O [CLOFIBRIC ACID] |  |  |  |  |  | Not Active

Second part, the compound after the results:

Row | EC50 ([1]; read-out: EC50) | %max [2] | EC50 ([3]; read-out: EC50) | Activity [4] | EC50 ([1]; hek293) | EC50 ([3]; hek293) | SMILES
14 | 64 µM | 118% | 5.9 µM |  |  |  | CC(C)(Oc1ccc(CCOc2ccc(C(=O)/C=C/c3ccccc3)cc2)cc1)C(=O)O
15 | 0.6 µM | 158% | 1.4 µM | Dose-dependent effect |  |  | CC(C)(Oc1ccc(CCOc2ccc(/N=N/c3ccccc3)cc2)cc1)C(=O)O
16 |  |  | 5.4 µM |  | Not Active |  | CC(C)(Oc1ccc(COc2ccc(C(=O)c3ccccc3)cc2)cc1)C(=O)O
17 |  |  | 6.9 µM |  | Not Active |  | CC(C)(Oc1ccc(CCOc2ccc(Oc3ccccc3)cc2)cc1)C(=O)O
18 | 9.9 µM | 125% | 0.8 µM |  |  |  | CC(C)(Oc1ccc(CCCOc2ccc(/C=C/c3ccccc3)cc2)cc1)C(=O)O
19 | 40.5 µM | 156% | 6 µM |  |  |  | CC(C)(Oc1ccc(COc2ccc(/C=C/c3ccccc3)cc2)cc1)C(=O)O
20 |  |  | 5.8 µM |  | Not Active |  | CC(C)(Oc1ccc(CCCOc2ccc(C(=O)c3ccccc3)cc2)cc1)C(=O)O
21 | 45.8 µM | 100% | 7.9 µM |  |  |  | CC(C)(Oc1ccc(CCCOc2nc3ccccc3s2)cc1)C(=O)O
22 |  |  | 0.8 µM |  | Not Active |  | CC(C)(Oc1ccc(COc2ccc(Oc3ccccc3)cc2)cc1)C(=O)O
23 |  |  | 0.8 µM |  | Not Active |  | CC(C)(Oc1ccc(CCCOc2ccc(C(=O)/C=C/c3ccccc3)cc2)cc1)C(=O)O
